Results as given in ChEMBL document CHEMBL1154781, “Synthesis and antimicrobial activity of some new N-acyl substituted phenothiazines” (2009).
≈ marks a conversion by molar mass, not a printed value. Calls of active or inactive are those of the source. The calls are words filed in the database; no cut-off is given here.

Experiments:
[1] = test system: Staphylococcus aureus; experiment: Antibacterial activity against Staphylococcus aureus ATCC 25923 at >50 ug/ml after 24 hrs by disc diffusion method; assay type: functional, organism-based
Procedure, shortened: (§1)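 Bacterial strains tested on discs at each concentration, placed in triplicate in nutrient agar seeded with fresh bacteria; incubated 37 °C for 24 h. Ciprofloxacin served as reference, with solvent and growth controls. Zones of inhibition and MICs were recorded.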

[2] = test system: Candida albicans; experiment: Antifungal activity against Candida albicans NCIM 300 at 10 ug/ml after 2 to 3 days by serial plate dilution method; assay type: functional; conditions: read-out: IZ
Procedure, shortened: (§2)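 For the fungal lawn, a loopful of each strain was suspended in 3 ml normal saline and spread on agar plates. Excess suspension was decanted and the plates were dried 1 h at 37 °C. Wells were punched and labeled. Plates, including a triplicate control, were held at 37 °C for 2–3 days. Zones of inhibition and MIC were recorded against fluconazole as standard.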

[3] = test system: Pseudomonas aeruginosa; experiment: Antibacterial activity against Pseudomonas aeruginosa ATCC 27853 after 24 hrs by disc diffusion method; assay type: functional; conditions: ATCC 27853, 24 h; procedure, shortened: as §1
[4] = test system: Escherichia coli; experiment: Antibacterial activity against Escherichia coli ATCC 25922 after 24 hrs by disc diffusion method; assay type: functional; conditions: ATCC 25922, 24 h; procedure, shortened: as §1
[5] = test system: Escherichia coli; experiment: Antibacterial activity against Escherichia coli ATCC 25922 at 10 ug/ml after 24 hrs by disc diffusion method; assay type: functional; conditions: ATCC 25922, 24 h, read-out: IZ; procedure, shortened: as §1
[6] = test system: Pseudomonas aeruginosa; experiment: Antibacterial activity against Pseudomonas aeruginosa ATCC 27853 at 10 ug/ml after 24 hrs by disc diffusion method; assay type: functional; conditions: ATCC 27853, 24 h, read-out: IZ; procedure, shortened: as §1
[7] = test system: Candida albicans; experiment: Antifungal activity against Candida albicans NCIM 300 after 2 to 3 days by serial plate dilution method; assay type: functional; procedure, shortened: as §2
[8] = test system: Bacillus subtilis; experiment: Antibacterial activity against Bacillus subtilis ATCC 11774 at 15 ug/ml after 24 hrs by disc diffusion method; assay type: functional; conditions: ATCC 11774, 24 h, read-out: IZ; procedure, shortened: as §1
[9] = test system: Aspergillus flavus; experiment: Antifungal activity against Aspergillus flavus NCIM 524 at 10 ug/ml after 2 to 3 days by serial plate dilution method; assay type: functional; conditions: read-out: IZ; procedure, shortened: as §2
[10] = test system: Aspergillus fumigatus; experiment: Antifungal activity against Aspergillus fumigatus NCIM 902 after 2 to 3 days by serial plate dilution method; assay type: functional; procedure, shortened: as §2
[11] = test system: Bacillus subtilis; experiment: Antibacterial activity against Bacillus subtilis ATCC 11774 after 24 hrs by disc diffusion method; assay type: functional; conditions: ATCC 11774, 24 h; procedure, shortened: as §1
[12] = test system: Aspergillus niger; experiment: Antifungal activity against Aspergillus niger NCIM 617 at 10 ug/ml after 2 to 3 days by serial plate dilution method; assay type: functional; conditions: read-out: IZ; procedure, shortened: as §2
[13] = test system: Aspergillus niger; experiment: Antifungal activity against Aspergillus niger NCIM 617 after 2 to 3 days by serial plate dilution method; assay type: functional; procedure, shortened: as §2
[14] = test system: Aspergillus fumigatus; experiment: Antifungal activity against Aspergillus fumigatus NCIM 902 at 10 ug/ml after 2 to 3 days by serial plate dilution method; assay type: functional; conditions: read-out: IZ; procedure, shortened: as §2
[15] = test system: Aspergillus flavus; experiment: Antifungal activity against Aspergillus flavus NCIM 524 after 2 to 3 days by serial plate dilution method; assay type: functional; procedure, shortened: as §2
[16] = test system: Staphylococcus aureus; experiment: Antibacterial activity against Staphylococcus aureus ATCC 25923 at after 24 hrs by disc diffusion method; assay type: functional; conditions: ATCC 25923, 24 h; procedure, shortened: as §1
[17] = test system: Staphylococcus aureus; experiment: Antibacterial activity against Staphylococcus aureus ATCC 25923 at 10 ug/ml after 24 hrs by disc diffusion method; assay type: functional; conditions: ATCC 25923, 24 h, read-out: IZ; procedure, shortened: as §1
[18] = test system: Aspergillus niger; experiment: Antifungal activity against Aspergillus niger NCIM 617 at >50 ug/ml after 2 to 3 days by serial plate dilution method; assay type: functional, organism-based; procedure, shortened: as §2
[19] = test system: Candida albicans; experiment: Antifungal activity against Candida albicans NCIM 300 at >50 ug/ml after 2 to 3 days by serial plate dilution method; assay type: functional, organism-based; procedure, shortened: as §2
[20] = test system: Pseudomonas aeruginosa; experiment: Antibacterial activity against Pseudomonas aeruginosa ATCC 27853 at >50 ug/ml after 24 hrs by disc diffusion method; assay type: functional, organism-based; procedure, shortened: as §1
[21] = test system: Escherichia coli; experiment: Antibacterial activity against Escherichia coli ATCC 25922 at >50 ug/ml after 24 hrs by disc diffusion method; assay type: functional, organism-based; procedure, shortened: as §1
[22] = test system: Bacillus subtilis; experiment: Antibacterial activity against Bacillus subtilis ATCC 11774 at >50 ug/ml after 24 hrs by disc diffusion method; assay type: functional, organism-based; procedure, shortened: as §1

Compound	zone of inhibition at 10 µg/mL [2] [mm]	MIC [3] [µg/mL]	MIC [4] [µg/mL]	zone of inhibition at 10 µg/mL [5] [mm]	zone of inhibition at 10 µg/mL [6] [mm]	MIC [7] [µg/mL]	zone of inhibition at 15 µg/mL [8] [mm]	zone of inhibition at 10 µg/mL [9] [mm]	MIC [10] [µg/mL]	MIC [11] [µg/mL]	zone of inhibition at 10 µg/mL [12] [mm]	MIC [13] [µg/mL]	zone of inhibition at 10 µg/mL [14] [mm]	MIC [15] [µg/mL]	MIC [16] [µg/mL]	zone of inhibition at 10 µg/mL [17] [mm]	Activity [20]	also measured
O=C1C=CC(=O)N1CC(=O)N1c2ccccc2Sc2ccc(C(F)(F)F)cc21	19	15 (≈ 37.1 µM)	10 (≈ 24.7 µM)	19	19	20 (≈ 49.5 µM)	17	19	30 (≈ 74.2 µM)	15 (≈ 37.1 µM)	19	20 (≈ 49.5 µM)	10	20 (≈ 49.5 µM)	–	–	–	Activity [1]: inactive
O=C1c2ccccc2C(=O)N1CC(=O)N1c2ccccc2Sc2ccc(Cl)cc21	18	10 (≈ 23.8 µM)	10 (≈ 23.8 µM)	23	18	10 (≈ 23.8 µM)	13	21	10 (≈ 23.8 µM)	30 (≈ 71.3 µM)	24	10 (≈ 23.8 µM)	19	10 (≈ 23.8 µM)	10 (≈ 23.8 µM)	19	–	–
O=C1C=CC(=O)N1CC(=O)N1c2ccccc2Sc2ccccc21	17	15 (≈ 44.6 µM)	10 (≈ 29.7 µM)	20	17	20 (≈ 59.5 µM)	16	18	20 (≈ 59.5 µM)	15 (≈ 44.6 µM)	17	20 (≈ 59.5 µM)	15	20 (≈ 59.5 µM)	15 (≈ 44.6 µM)	15	–	–
O=C1CCC(=O)N1CC(=O)N1c2ccccc2Sc2ccc(C(F)(F)F)cc21	19	15 (≈ 36.9 µM)	20 (≈ 49.2 µM)	21	19	20 (≈ 49.2 µM)	14	23	15 (≈ 36.9 µM)	25 (≈ 61.5 µM)	21	20 (≈ 49.2 µM)	19	10 (≈ 24.6 µM)	15 (≈ 36.9 µM)	18	–	–
CC(=O)c1ccc2c(c1)N(C(=O)CN1C(=O)C=CC1=O)c1ccccc1S2	–	15 (≈ 39.6 µM)	20 (≈ 52.9 µM)	18	17	–	16	18	30 (≈ 79.3 µM)	15 (≈ 39.6 µM)	–	–	16	25 (≈ 66.1 µM)	15 (≈ 39.6 µM)	16	–	Activity [18]: inactive; Activity [19]: inactive
CC(=O)c1ccc2c(c1)N(C(=O)CN1C(=O)c3ccccc3C1=O)c1ccccc1S2	14	–	10 (≈ 23.3 µM)	21	–	10 (≈ 23.3 µM)	16	22	15 (≈ 35 µM)	15 (≈ 35 µM)	25	10 (≈ 23.3 µM)	19	10 (≈ 23.3 µM)	10 (≈ 23.3 µM)	19	inactive	–
O=C1CCC(=O)N1CC(=O)N1c2ccccc2Sc2ccccc21	17	–	10 (≈ 29.6 µM)	24	–	15 (≈ 44.3 µM)	18	24	20 (≈ 59.1 µM)	15 (≈ 44.3 µM)	19	20 (≈ 59.1 µM)	19	15 (≈ 44.3 µM)	–	–	inactive	Activity [1]: inactive
O=C(O)c1cn(C2CC2)c2cc(N3CCNCC3)c(F)cc2c1=O [CIPROFLOXACIN]	–	10 (≈ 30.2 µM)	–	–	23	–	22	–	–	10 (≈ 30.2 µM)	–	–	–	–	10 (≈ 30.2 µM)	21	–	–
O=C1CCC(=O)N1CC(=O)N1c2ccccc2Sc2ccc(Cl)cc21	13	15 (≈ 40.2 µM)	15 (≈ 40.2 µM)	16	16	25 (≈ 67.1 µM)	14	12	20 (≈ 53.6 µM)	30 (≈ 80.5 µM)	23	20 (≈ 53.6 µM)	18	25 (≈ 67.1 µM)	30 (≈ 80.5 µM)	12	–	–
O=C1c2ccccc2C(=O)N1CC(=O)N1c2ccccc2Sc2ccccc21	17	–	10 (≈ 25.9 µM)	22	–	10 (≈ 25.9 µM)	17	22	15 (≈ 38.8 µM)	15 (≈ 38.8 µM)	23	10 (≈ 25.9 µM)	20	10 (≈ 25.9 µM)	10 (≈ 25.9 µM)	20	inactive	–
O=C1c2ccccc2C(=O)N1CC(=O)N1c2ccccc2Sc2ccc(C(F)(F)F)cc21	21	–	–	–	–	10 (≈ 22 µM)	14	22	10 (≈ 22 µM)	25 (≈ 55 µM)	21	10 (≈ 22 µM)	18	10 (≈ 22 µM)	–	–	inactive	Activity [1]: inactive; Activity [21]: inactive
OC(Cn1cncn1)(Cn1cncn1)c1ccc(F)cc1F [FLUCONAZOLE]	21	–	–	–	–	10 (≈ 32.7 µM)	–	24	10 (≈ 32.7 µM)	–	23	10 (≈ 32.7 µM)	20	10 (≈ 32.7 µM)	–	–	–	–
CC(=O)c1ccc2c(c1)N(C(=O)CN1C(=O)CCC1=O)c1ccccc1S2	–	–	10 (≈ 26.3 µM)	24	–	–	–	20	15 (≈ 39.4 µM)	–	26	20 (≈ 52.6 µM)	13	25 (≈ 65.7 µM)	–	–	inactive	Activity [1]: inactive; Activity [22]: inactive; Activity [19]: inactive
O=C1C=CC(=O)N1CC(=O)N1c2ccccc2Sc2ccc(Cl)cc21	17	15 (≈ 40.5 µM)	10 (≈ 27 µM)	20	17	20 (≈ 53.9 µM)	–	15	20 (≈ 53.9 µM)	–	18	20 (≈ 53.9 µM)	16	20 (≈ 53.9 µM)	15 (≈ 40.5 µM)	18	–	Activity [22]: inactive
